Only a selection was taken, and hits are over-represented in it overall.
CHOP inhibitor = inhibitors of CHOP promoter induction, primary screen, cell-based, unfolded protein response, luciferase reporter; AID 2732, 2010; inhibition, % at 10 µM; actives 3.8% (n = 220,000); CHO-K1 CHOP-promoter luciferase, tunicamycin-induced, 15-18 h;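 active = compounds that reduced the stress-induced luciferase reporter signal by more than about 70% of percent inhibition, limit read from the data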;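 note: 0% = tunicamycin plus vehicle and 100% = wells without tunicamycin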
T cruzi inh = inhibitors of intracellular T. cruzi growth, primary screen, luminescence, NIH3T3 host cells | T. cruzi beta-gal in NIH3T3, 90 h | actives 1.4% (n = 300,000) | AID 1885, 2009 | inhibition, % (test concentration not listed);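 active = mean inhibition across valid replicates above about 55%, limit read from the data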;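 note: signal also drops with host cell toxicity which is not excluded here; 0% = plate median of DMSO wells and 100% = zero luminescence signal; higher percent means less beta-gal luminescence so fewer parasites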
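System: Mouse NIH/3T3 fibroblasts infected with β-gal-expressing T. cruzi Tulahuen C4 | Quantity: NIH/3T3 cells, 5,000 per well | Reagent: 5000 reporter trypomastigotes per well | Dosing: Compound pinned at 50 nL/well, DMSO | Schedule: 3 h host attachment, then at least 90 h co-culture | Detection: GalScreen luminescence, 60 min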
UPR XBP1 act = activators of adaptive XBP1 UPR arm, primary screen, cell-based, CHO-XBP1 luciferase reporter, luminescence, uHTS. IRE1-XBP1 UPR activation; percent of tunicamycin response, DMSO as zero. activation, % at 20 µM. actives 0.33% (n = 330,000);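 active = versus positive control, 20 µM dose yields 30% or more activation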;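 note: 100% = tunicamycin at 10 µg/mL and 0% = DMSO only wells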
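Test system: CHO-XBP1 luciferase reporter cells | Buffer or medium: Serum-containing F12 medium, 10% FBS | Schedule: 6 h compound exposure at 37 °C, 5% CO2 | Detection: Steady-Glo luciferase glow luminescence, 10 min after reagent addition | Read-out basis: Activation, % of tunicamycin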
Dynein transport = inhibitors of GR-EGFP nuclear translocation, primary screen, dynein cargo transport inhibitor project, imaging, high-content, 3617.4 mouse cells; test concentration mostly 20 µM; stimulated with dexamethasone, 1 µM; active compounds read low; z-score, hits read low; actives 0.47% (n = 220,000); AID 1381, 2008;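 active = plate z-score of nuclear minus cytoplasmic receptor signal below a set negative limit, without overly bright fluorescence or cell loss, cut at about -3.5 in these data, passing the limit was not always enough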;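 note: z-score of nuclear minus cytoplasmic ring GR-EGFP intensity difference per well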
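medium = tetracycline-free induction medium containing charcoal-stripped FBS | also added = 1.0 µM final dexamethasone stimulus | schedule = 48 h induction, 1 h compound, 30 min dex at 37 °C | technique = fixed, Hoechst-stained cells imaged at 10x for EGFP | measure = GR-EGFP nuclear translocation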
UPR CHOP act = activators of apoptotic CHOP UPR arm, primary screen, cell-based, CHO-CHOP luciferase reporter, luminescence, uHTS; UPR activation; percent of tunicamycin response over DMSO baseline; activation, % at 10 µM; AID 449763, 2010; actives 0.34% (n = 330,000);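 active = at 10 µM dose, activation of 40% or more, normalized to positive control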;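 note: 100% = tunicamycin at 10 µg/mL and 0% = DMSO alone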
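Test system: CHO-CHOP cells, stable luciferase reporter of PERK-eIF2a-CHOP signalling | Quantity: 500 CHO-CHOP cells per well | Buffer or medium: F12 plus 10% serum | Compound dosing: 10 µM single point, 0.5% DMSO | Schedule: 6 h compound treatment, 37 °C | Signal: Luciferase luminescence | Control set: Tunicamycin high control, DMSO low control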
Lmaj promast = Leishmania major promastigote growth inhibition, primary screen; AID 1063, 2008; inhibition, % at 10 µM; Leishmania major promastigotes, resazurin fluorescence viability; actives 9% (n = 200,000); in the data active = inhibition above about 50%;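 note: promastigotes grown with compound for 44 hours at 28 °C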
* hit, by the source's call.

For O=C(NCc1ccncc1)C(=O)NCC(c1ccco1)N1CCN(c2ccccc2)CC1 (stereo not drawn) the results were CHOP inhibitor 32, T cruzi inh -14, UPR XBP1 act -2, Dynein transport 0.45, UPR CHOP act 0 and Lmaj promast 4.
For O=C(NCc1ccco1)c1ccc(COc2ccc(Cl)cc2)cc1 the results were CHOP inhibitor 35, T cruzi inh -16, UPR XBP1 act 0, Dynein transport -0.011, UPR CHOP act -1 and Lmaj promast 50*.
O=C(/C=C/c1ccco1)Nc1nc(-c2ccccc2)cs1 was read as CHOP inhibitor 6, T cruzi inh -68, UPR XBP1 act 3, Dynein transport -1.1, UPR CHOP act 6 and Lmaj promast 45.
`COc1ccc(-n2c3c(cc(C(=O)NCc4ccco4)c2=O)C(=O)CC(C)(C)C3)cc1` gave CHOP inhibitor -20, T cruzi inh 44, UPR XBP1 act -3, Dynein transport 1.7, UPR CHOP act 0 and Lmaj promast 55*.
Screening CCOC(=O)c1ccc(Nc2sc(C(=O)c3cccc([N+](=O)[O-])c3)c(N)c2C#N)cc1 returned CHOP inhibitor -4, T cruzi inh 0, UPR XBP1 act 4, Dynein transport 0.026 and UPR CHOP act 3.
For CC(C)(C)OC(=O)N1CCC(C(=O)Nc2ccc3c(c2)CCC3)CC1 the results were UPR XBP1 act 4 and UPR CHOP act 6.
For O=C(NNc1nc(-c2ccc(Cl)cc2)cs1)c1ccco1 the results were CHOP inhibitor 8, T cruzi inh 14, UPR XBP1 act 2, Dynein transport -0.23, UPR CHOP act 3 and Lmaj promast 58*.
Screening COc1cccc(C(=O)NCC(c2cccnc2)N2CCN(c3ccccc3OC)CC2)c1 (stereo not drawn) returned CHOP inhibitor -19, T cruzi inh 24, UPR XBP1 act -2, Dynein transport -1.2, UPR CHOP act 1 and Lmaj promast 88*.
`CN(C)S(=O)(=O)NCCNC(=O)c1cc(OCC(F)(F)F)ccc1OCC(F)(F)F` gave CHOP inhibitor 14, T cruzi inh -12, UPR XBP1 act 1, Dynein transport 1, UPR CHOP act -1 and Lmaj promast -6.
`Cc1cc(C)c(O)c(-c2cc(C(=O)Nc3ccc(S(=O)(=O)N4CCOCC4)cc3)[nH]n2)c1` gave CHOP inhibitor 85*, T cruzi inh 2, UPR XBP1 act 4, Dynein transport 4, UPR CHOP act 11 and Lmaj promast 90*.
For COCCNC(=S)N/N=C(\C)c1cccc([N+](=O)[O-])c1 the results were CHOP inhibitor 16, T cruzi inh -11, UPR XBP1 act -3, Dynein transport -1, UPR CHOP act -1 and Lmaj promast -8.
For O=C(CSc1n[nH]c(-c2ccccc2O)n1)N1CCCc2ccccc21 the results were T cruzi inh -9, UPR XBP1 act 3, Dynein transport -0.67, UPR CHOP act 3 and Lmaj promast 75*.
For CC(C)NC1=C(Cl)C(=O)c2ccccc2C1=O the results were CHOP inhibitor 19, T cruzi inh -12, UPR XBP1 act 3, Dynein transport 0.3, UPR CHOP act 1 and Lmaj promast 15.
C=CCNC(=S)NNc1nc(Nc2ccccc2)nc(N2CCCCC2)n1 was read as CHOP inhibitor 74*, T cruzi inh 8, UPR XBP1 act -1, Dynein transport -0.93, UPR CHOP act 5 and Lmaj promast 3.
`CC(C)C(O)(CC#CCN1CCCC1)c1ccccc1` (stereo not drawn) gave CHOP inhibitor 14, T cruzi inh 50, UPR XBP1 act -2, Dynein transport -0.61, UPR CHOP act 0 and Lmaj promast 54*.
For Cc1[nH]n(-c2ccccc2)c(=O)c1N=Nc1ccccc1 the results were CHOP inhibitor 95*, T cruzi inh -2, UPR XBP1 act -2, Dynein transport 0.39, UPR CHOP act 2 and Lmaj promast -3.
`CCc1nnc(NS(=O)(=O)c2ccc(N/C=C\C(=O)c3ccc4ccccc4c3)cc2)s1` gave CHOP inhibitor 13, T cruzi inh 7, UPR XBP1 act 0, Dynein transport -0.1, UPR CHOP act 0 and Lmaj promast 54*.
O=C(CCc1ccc(S(=O)(=O)N2CCOCC2)cc1)N1CCN(Cc2ccc3c(c2)OCO3)CC1 was read as CHOP inhibitor 37, T cruzi inh 17, UPR XBP1 act -2, Dynein transport -1.5, UPR CHOP act -1 and Lmaj promast -5.
`COCc1cc(=O)[nH]c2c1c(-c1ccccc1)nn2C` gave CHOP inhibitor 5, T cruzi inh -12, UPR XBP1 act 3, Dynein transport -1.6 and UPR CHOP act 1.
CCc1ccc(C(=O)c2cnc3ccc(OC)cc3c2N2CCN(CC)CC2)cc1 was read as CHOP inhibitor 2, T cruzi inh 50, UPR XBP1 act -3, Dynein transport 0.33, UPR CHOP act -1 and Lmaj promast 69*.
O=C(Nc1ncccc1Cl)C(Sc1ccccc1)c1ccccc1 (stereo not drawn) was read as CHOP inhibitor 75*, T cruzi inh 0, UPR XBP1 act 2, Dynein transport 0.053, UPR CHOP act -2 and Lmaj promast 4.
`CC(C)(C)SCCNS(=O)(=O)c1ccc(F)cc1` gave CHOP inhibitor 61, T cruzi inh -16, UPR XBP1 act -2, Dynein transport -0.29, UPR CHOP act -2 and Lmaj promast -3.
O=C(NCCCN1CCOCC1)c1ccc(Sc2ccc(Br)cc2)c([N+](=O)[O-])c1 was read as CHOP inhibitor 46, T cruzi inh 54, UPR XBP1 act -2, Dynein transport 0.88, UPR CHOP act 2 and Lmaj promast 92*.
`CCOC(=O)COc1cc2oc(=O)cc(C)c2cc1[N+](=O)[O-]` gave CHOP inhibitor 7, T cruzi inh -17, UPR XBP1 act 2, Dynein transport -0.66, UPR CHOP act -1 and Lmaj promast 4.
Screening CCOC(=O)C1=C(c2ccccc2)OC(N)=C(C#N)C1c1ccc(Cl)s1 (stereo not drawn) returned CHOP inhibitor 78*, T cruzi inh -14, UPR XBP1 act 2, Dynein transport 0.18, UPR CHOP act 3 and Lmaj promast 11.
COc1ccc(C(C)=O)cc1CSc1nc2ccccc2c(=O)n1-c1ccccc1C was read as CHOP inhibitor 23, T cruzi inh -3, UPR XBP1 act 8, Dynein transport 0.37, UPR CHOP act 1 and Lmaj promast 78*.
Screening COc1ccc(S(=O)(=O)N2CCC3(CC2)OCCN3S(=O)(=O)c2cccs2)cc1OC returned T cruzi inh 9, UPR XBP1 act 0 and UPR CHOP act -1.

Compound activity (PubChem BioAssay)
